The results in this text go back to ChEMBL document CHEMBL1129738, “3-Aryl-1,2-diacetamidopropane derivatives as novel and potent NK-1 receptor antagonists” (J Med Chem, 1996).

Assay [1] has as its target Substance-P receptor (Homo sapiens, UniProt P25103). The assay is described as follows: Inhibitory activity against Tachykinin receptor 1 in human IM-9 cells using [125I]-labeled Boltan-Hunter substance P as radioligand. In kind it is cell-based.
The target in assay [2] is Substance-P receptor (Mus musculus, UniProt P30548). Description: Inhibitory activity against Tachykinin receptor 1 in mouse brain using [125I]-labeled Boltan-Hunter substance P as radioligand. In kind it is tissue-based.
Chain of Substance-P receptor (Mus musculus, UniProt P30548) (P30548 whole entry): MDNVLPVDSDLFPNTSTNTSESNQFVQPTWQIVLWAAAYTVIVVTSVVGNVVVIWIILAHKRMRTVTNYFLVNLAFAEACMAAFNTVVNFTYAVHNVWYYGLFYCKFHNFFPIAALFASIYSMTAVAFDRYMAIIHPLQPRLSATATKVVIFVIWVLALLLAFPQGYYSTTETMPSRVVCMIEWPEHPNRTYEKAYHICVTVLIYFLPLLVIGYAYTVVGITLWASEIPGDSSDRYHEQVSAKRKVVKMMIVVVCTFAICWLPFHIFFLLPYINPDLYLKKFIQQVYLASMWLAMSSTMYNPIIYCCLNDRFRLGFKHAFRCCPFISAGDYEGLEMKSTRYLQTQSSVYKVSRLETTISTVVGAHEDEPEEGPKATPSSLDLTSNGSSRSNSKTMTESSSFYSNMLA
Assay [3] has as its target Substance-P receptor (Rattus norvegicus, UniProt P14600). Description: Inhibitory activity against Tachykinin receptor 1 in rat brain using [125I]-labeled Boltan-Hunter substance P as radioligand. In kind it is tissue-based.
In another assay the target is T1, Neuromedin-K receptor (Rattus norvegicus, UniProt P16177).
T1 sequence (P16177 whole entry): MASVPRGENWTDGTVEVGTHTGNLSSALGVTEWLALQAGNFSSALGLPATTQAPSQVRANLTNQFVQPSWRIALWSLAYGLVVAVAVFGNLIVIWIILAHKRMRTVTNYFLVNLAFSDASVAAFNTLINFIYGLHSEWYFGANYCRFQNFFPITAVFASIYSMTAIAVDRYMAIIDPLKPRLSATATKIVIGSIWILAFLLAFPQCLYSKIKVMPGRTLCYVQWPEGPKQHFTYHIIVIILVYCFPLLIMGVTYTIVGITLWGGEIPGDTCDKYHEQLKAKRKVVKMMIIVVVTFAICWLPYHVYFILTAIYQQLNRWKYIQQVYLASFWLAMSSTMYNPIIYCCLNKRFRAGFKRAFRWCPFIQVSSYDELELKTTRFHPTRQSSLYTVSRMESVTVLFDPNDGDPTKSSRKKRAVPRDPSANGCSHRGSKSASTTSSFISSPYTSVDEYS
Description: Inhibition of neurokinin B induced contraction of rat portal vein (RPV) tissue expressing Tachykinin receptor 3. Type of assay: functional. The following applies: read-out: pA2 (converted).

The next assay concerns U-373 MG (Homo sapiens). The assay is described as follows: In vitro inhibitory activity against P induced IL-6 secretion in U-373 MG Astrocytoma cells.
A further assay concerns U11 MG. The assay is described as follows: In vitro inhibitory activity against P induced phosphatidyl inositol turnover in UC-11 MG Astrocytoma cells. In kind it is functional, cell-based, Homo sapiens. In outline:
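Human UC-11 MG astrocytoma cells; inhibition of substance P-induced phosphatidylinositol turnover; Ki in nM; mean of two determinations.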

In a further assay the target is T2, Substance-K receptor (Oryctolagus cuniculus, UniProt P79218).
T2 sequence (P79218 whole entry): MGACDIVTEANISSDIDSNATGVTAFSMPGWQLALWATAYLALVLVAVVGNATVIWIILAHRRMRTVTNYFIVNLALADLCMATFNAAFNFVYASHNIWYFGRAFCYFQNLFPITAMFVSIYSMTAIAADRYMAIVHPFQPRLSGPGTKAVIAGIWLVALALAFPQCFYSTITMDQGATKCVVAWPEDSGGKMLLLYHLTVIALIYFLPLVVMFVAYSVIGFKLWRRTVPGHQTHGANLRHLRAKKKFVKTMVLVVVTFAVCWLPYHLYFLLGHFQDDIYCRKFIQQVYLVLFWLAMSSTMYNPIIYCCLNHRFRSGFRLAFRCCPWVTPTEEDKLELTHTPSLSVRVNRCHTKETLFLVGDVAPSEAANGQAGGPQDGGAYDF
The assay is described as follows: Inhibition of neurokinin A induced contraction of rabbit pulmonary artery (RPA) tissue expressing Tachykinin receptor 2. In kind it is functional, tissue-based. The following applies: read-out: pA2 (converted).

For assay [4], the target named is Substance-P receptor (Cavia porcellus, UniProt P30547). The assay is described as follows: Inhibitory activity against Tachykinin receptor 1 in guinea pig brain using [125I]-labeled Boltan-Hunter substance P as radioligand.
Chain of Substance-P receptor (Cavia porcellus, UniProt P30547) (P30547 whole entry): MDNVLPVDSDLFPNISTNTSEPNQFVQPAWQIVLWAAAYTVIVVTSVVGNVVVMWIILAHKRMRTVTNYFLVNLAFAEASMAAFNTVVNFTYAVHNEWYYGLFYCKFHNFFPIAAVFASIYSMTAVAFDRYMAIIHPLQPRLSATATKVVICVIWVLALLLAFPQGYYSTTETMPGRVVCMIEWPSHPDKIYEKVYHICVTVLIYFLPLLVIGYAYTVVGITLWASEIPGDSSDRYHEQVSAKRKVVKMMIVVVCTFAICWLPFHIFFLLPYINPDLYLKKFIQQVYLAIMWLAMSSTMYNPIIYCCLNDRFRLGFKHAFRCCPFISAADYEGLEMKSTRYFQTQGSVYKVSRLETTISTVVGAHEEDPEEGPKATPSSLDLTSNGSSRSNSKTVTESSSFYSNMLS

Chain of Substance-P receptor (Rattus norvegicus, UniProt P14600) (P14600 whole entry): as the sequence (P30548 whole entry) above, with V7M, T15I, I266V, D367E counted along it
Chain of Substance-P receptor (Homo sapiens, UniProt P25103) (P25103 whole entry): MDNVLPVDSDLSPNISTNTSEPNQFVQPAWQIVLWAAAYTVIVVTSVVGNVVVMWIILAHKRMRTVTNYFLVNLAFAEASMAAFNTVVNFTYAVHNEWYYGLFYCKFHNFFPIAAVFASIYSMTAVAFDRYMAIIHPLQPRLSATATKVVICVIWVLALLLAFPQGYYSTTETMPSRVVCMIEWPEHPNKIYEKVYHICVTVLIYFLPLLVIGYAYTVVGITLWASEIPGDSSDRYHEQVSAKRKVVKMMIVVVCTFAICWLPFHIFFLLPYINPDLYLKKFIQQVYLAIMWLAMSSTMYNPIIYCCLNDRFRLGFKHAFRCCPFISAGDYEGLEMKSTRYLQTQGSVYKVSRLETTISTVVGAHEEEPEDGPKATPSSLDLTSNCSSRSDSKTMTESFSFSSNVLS

For `CC(=O)N(CC(Cc1c[nH]c2ccccc12)NC(=O)CN1CCN(c2ccccc2)CC1)c1ccccc1` (centres undefined), the IC50 on Substance-P receptor [1] was greater than 5000 nM.
In turn, `CC(=O)N(CC1CCCCC1)CC(Cc1c[nH]c2ccccc12)NC(=O)CN1CCN(c2ccccc2)CC1` (centres undefined) had an IC50 at Substance-P receptor [1] of 21.9 nM.
Still for that read-out and setting: the result for `COc1ccccc1CN(CC(NC(=O)CN1CCN(c2ccccc2)CC1)c1ccccc1)C(C)=O` (centres undefined) reads 474 nM.
The same measure, in the same setting: the result for `CCCCN(CC(Cc1c[nH]c2ccccc12)NC(=O)CN1CCN(c2ccccc2)CC1)C(C)=O` (centres undefined) reads 149 nM.
Still for that read-out and setting: then `CC(=O)N(Cc1ccccc1Cl)CC(Cc1c[nH]c2ccccc12)NC(=O)CN1CCC(N2CCCCC2)CC1` (centres undefined), with 0.18 nM.
For the compound `COc1ccccc1CN(CC(Cc1c[nH]c2ccccc12)NC(=O)CN1CCN(c2ccccc2)CC1)C(=O)CN(C)C` (centres undefined), the IC50 at Substance-P receptor [2] is 200 nM; on Substance-P receptor [1] it was 1.54 nM; on Substance-P receptor [3] it was 480 nM.
Turning to `COc1ccccc1CN(CC(Cc1c[nH]c2ccccc12)NC(=O)CN1CCN(c2ccccc2)CC1)S(C)(=O)=O` (centres undefined), at Substance-P receptor [1], the 50% inhibitory concentration (IC50) was 4 nM.
Still for that read-out and setting: then `COc1ccccc1CN(CC(CC1CNc2ccccc21)NC(=O)CN1CCN(c2ccccc2)CC1)C(C)=O` (centres undefined), with 27.4 nM.
On to `COc1ccccc1CN(C[C@@H](Cc1c[nH]c2ccccc12)NC(=O)CN1CCN(C2CCCCC2)CC1)C(C)=O`, for which the half-maximal inhibitory concentration (IC50) stood at 1.3 nM at Substance-P receptor [2], 0.18 nM at Substance-P receptor [1] and 1.5 nM on Substance-P receptor [3].
For `CC(=O)N(CCc1ccccc1)CC(Cc1c[nH]c2ccccc12)NC(=O)CN1CCN(c2ccccc2)CC1` (centres undefined), the IC50 on Substance-P receptor [1] is 126 nM.
Turning to `COc1ccccc1CN[C@H]1C2CCN(CC2)[C@H]1C(c1ccccc1)c1ccccc1` [CP-96345], the Kb at Neuromedin-K receptor was 2510 nM; on Substance-K receptor, 50100 nM. For the same compound, the Ki in the assay on U-373 MG (Homo sapiens) was 4 nM; with U11 MG it was 5.2 nM.
`CC(=O)N(Cc1ccccc1Cl)CC(Cc1c[nH]c2ccccc12)NC(=O)CN1CCN(c2ccccc2)CC1` (centres undefined): the IC50 on Substance-P receptor [1] was 1.9 nM.
Same read-out and setting: then `COc1ccccc1CN(CC(Cc1c[nH]c2ccccc12)NC(=O)CN1CCOCC1)C(C)=O` (centres undefined), with 27 nM.
The same measure, in the same setting: the result for `COC(=O)CC(=O)N(Cc1ccccc1OC)CC(Cc1c[nH]c2ccccc12)NC(=O)CN1CCN(c2ccccc2)CC1` (centres undefined) reads 1.28 nM; that for `CCN(Cc1ccccc1OC)CC(Cc1c[nH]c2ccccc12)NC(=O)CN1CCN(c2ccccc2)CC1` (centres undefined), 85 nM.
On Substance-P receptor [1], `COc1ccccc1CN(C=O)CC(Cc1c[nH]c2ccccc12)NC(=O)CN1CCN(c2ccccc2)CC1` (centres undefined) returned a concentration for half-maximal inhibition (IC50) of 0.8 nM.
Same read-out and setting: the result for `CSc1ccccc1CN(CC(Cc1c[nH]c2ccccc12)NC(=O)CN1CCN(c2ccccc2)CC1)C(C)=O` (centres undefined) reads 7.2 nM.
The same measure, in the same setting: then `COc1ccccc1CN(CC(Cc1c[nH]c2ccccc12)NC(=O)CN1CCC(c2ccccc2)CC1)C(C)=O` (centres undefined), with 4.5 nM; and `COc1ccccc1CN(CC(Cc1c[nH]c2ccccc12)NC(=O)CN1CCN(C)CC1)C(C)=O` (centres undefined), with 5.3 nM.
The same measure, in the same setting: the result for `CC(=O)N(Cc1ccccc1)CC(Cc1c[nH]c2ccccc12)NC(=O)CN1CCN(c2ccccc2)CC1` (centres undefined) reads 2.2 nM.
Turning to `COc1ccccc1CN(C[C@@H](Cc1c[nH]c2ccccc12)NC(=O)CN1CCN(c2ccccc2)CC1)C(C)=O`, the results for the Ki in the assay with U-373 MG (Homo sapiens) and in the assay on U11 MG were 1.2 nM and 0.48 nM, respectively.
For `CC(=O)N(Cc1ccccc1Cl)C[C@H](Cc1c[nH]c2ccccc12)NC(=O)CN1CCC(N2CCCCC2)CC1`, on Substance-P receptor [1], the IC50 was determined as 159 nM.
In the case of `COc1ccccc1CN(C[C@H](Cc1c[nH]c2ccccc12)NC(=O)CN1CCC(N2CCCCC2)CC1)C(C)=O`, the figures for the Kb on Neuromedin-K receptor and on Substance-K receptor were 200 nM and 20000 nM, respectively. This compound returned a Ki in the assay with U11 MG of 5600 nM.
`COc1ccccc1CN(C[C@@H](Cc1c[nH]c2ccccc12)NC(=O)CN1CCC(N2CCCCC2)CC1)C(C)=O` [LANEPITANT]: the Kb at Neuromedin-K receptor and on Substance-K receptor was 20000 nM throughout. Besides, the values for the inhibitory constant (Ki) in the assay on U-373 MG (Homo sapiens) and with U11 MG were 5.5 nM and 1.3 nM, respectively.
In turn, `COc1ccccc1CN(CCNC(=O)CN1CCN(c2ccccc2)CC1)C(C)=O` yielded a concentration for half-maximal inhibition (IC50) at Substance-P receptor [1] greater than 5000 nM.
On the same count and under the same terms, the result for `COc1ccccc1CN(CC(Cc1cccc2ccccc12)NC(=O)CN1CCN(c2ccccc2)CC1)C(C)=O` (centres undefined) reads 2.73 nM; that for `COc1ccccc1CN(CC(Cc1csc2ccccc12)NC(=O)CN1CCN(c2ccccc2)CC1)C(C)=O` (centres undefined), 1.18 nM; that for `CNC(=O)N(Cc1ccccc1OC)CC(Cc1c[nH]c2ccccc12)NC(=O)CN1CCN(c2ccccc2)CC1` (centres undefined), 3 nM.
Consider `COc1ccccc1CC(=N)N1C[C@@H]2C(=O)CCC(c3ccccc3)(c3ccccc3)[C@@H]2C1`, for which the IC50 was 8.7 nM at Substance-P receptor [2], 30 nM at Substance-P receptor [1], 6.7 nM on Substance-P receptor [3] and 32 nM on Substance-P receptor [4].
In the case of `COc1ccccc1CN(CC(Cc1c[nH]c2ccccc12)NC(=O)CN1CCCCC1)C(C)=O` (centres undefined), the 50% inhibitory concentration (IC50) at Substance-P receptor [1] amounted to 33 nM.
On the same count and under the same terms, then `COc1ccccc1CN(CC(Cc1c[nH]c2ccccc12)NC(=O)CN1CC=C(c2ccccc2)CC1)C(C)=O` (centres undefined), with 3.1 nM.
Consider `COc1ccccc1CN(CC(Cc1c[nH]c2ccccc12)NC(=O)CN1CCN(Cc2ccccc2)CC1)C(C)=O` (centres undefined), for which the IC50 at Substance-P receptor [1] turned out to be 0.98 nM; on Substance-P receptor [3], 16 nM; on Substance-P receptor [4], 0.88 nM.
In turn, `COc1ccccc1CN(CC(Cc1c[nH]c2ccccc12)NC(=O)CN1CCN(C2CCCCC2)CC1)C(C)=O` (centres undefined) displayed a half-inhibitory concentration (IC50) at Substance-P receptor [1] of 0.34 nM.
With `COc1ccccc1CN(CC(Cc1c[nH]c2ccccc12)NC(=O)CN1CCC(N(C)C)CC1)C(C)=O` (centres undefined), at Substance-P receptor [1], the IC50 amounted to 2.8 nM.
Same read-out and setting: the result for `CC(=O)N(Cc1ccccc1C(F)(F)F)CC(Cc1c[nH]c2ccccc12)NC(=O)CN1CCN(c2ccccc2)CC1` (centres undefined) reads 3.2 nM; that for `COc1ccccc1CN(CC(NC(=O)CN1CCN(c2ccccc2)CC1)c1ccc(Cl)c(Cl)c1)C(C)=O` (centres undefined), 338 nM; that for `COc1ccccc1CNCC(Cc1c[nH]c2ccccc12)NC(=O)CN1CCN(c2ccccc2)CC1` (centres undefined), 51 nM.
In the case of `COc1ccccc1CN(C[C@H](Cc1c[nH]c2ccccc12)NC(=O)CN1CCN(c2ccccc2)CC1)C(C)=O`, the Ki was determined as 3500 nM with U-373 MG (Homo sapiens) and 630 nM with U11 MG. Moreover, the Kb at Substance-K receptor was 20000 nM.
The compound `CCOC(=O)N(Cc1ccccc1OC)CC(Cc1c[nH]c2ccccc12)NC(=O)CN1CCN(c2ccccc2)CC1` (centres undefined) gave a half-maximal inhibitory concentration (IC50) on Substance-P receptor [1] of 5.5 nM.
The same measure, in the same setting: the result for `CC(=O)N(Cc1ccccc1[N+](=O)[O-])CC(Cc1c[nH]c2ccccc12)NC(=O)CN1CCN(c2ccccc2)CC1` (centres undefined) reads 3 nM.
As for `COc1ccccc1CN(CC(Cc1c[nH]c2ccccc12)NC(=O)CN1CCN(c2ccccc2)CC1)C(=O)c1ccccc1` (centres undefined), the IC50 at Substance-P receptor [1] stood at 2 nM.
`CC(=O)N(C)CC(Cc1c[nH]c2ccccc12)NC(=O)CN1CCN(c2ccccc2)CC1` (centres undefined) showed an IC50 at Substance-P receptor [1] greater than 5000 nM.
The same measure, in the same setting: the result for `COc1ccccc1CN(CC(NC(=O)CN1CCN(c2ccccc2)CC1)C(C)C)C(C)=O` (centres undefined) reads greater than 5000 nM; that for `CCC(=O)N(Cc1ccccc1OC)CC(Cc1c[nH]c2ccccc12)NC(=O)CN1CCN(c2ccccc2)CC1` (centres undefined), 0.81 nM.
The same measure, in the same setting: then `CC(=O)N(Cc1ccccc1C)CC(Cc1c[nH]c2ccccc12)NC(=O)CN1CCN(c2ccccc2)CC1` (centres undefined), with 3.2 nM; and `COc1ccccc1CN(C[C@H](Cc1c[nH]c2ccccc12)NC(=O)CN1CCN(C2CCCCC2)CC1)C(C)=O`, with 80.9 nM.
Still for that read-out and setting: then `COc1ccccc1CN(CC(Cc1ccc2ccccc2c1)NC(=O)CN1CCN(c2ccccc2)CC1)C(C)=O` (centres undefined), with 11 nM.
Consider `COc1ccc(CN(CC(Cc2c[nH]c3ccccc23)NC(=O)CN2CCN(c3ccccc3)CC2)C(C)=O)cc1` (centres undefined), for which the concentration for half-maximal inhibition (IC50) on Substance-P receptor [1] amounted to 2.5 nM; on Substance-P receptor [3], 1100 nM.
